Hits are enriched below; roughly 4% of the tested compounds scored in any of these assays.
SIRT5 block: SIRT5 desuccinylase inhibitors, primary screen, biochemical, fluorescence imaging, single point, set 5 | actives 1.1% (n = 330,000) | NAD-dependent protein deacylase sirtuin-5, mitochondrial (Homo sapiens), Q9NXA8 | inhibition, % at 15 µM | Purified SirT5, succinyl-peptide AMC, trypsin-coupled fluorescence; in the data active = inhibition above about 15%
Target sequence (Q9NXA8 whole entry, looked up): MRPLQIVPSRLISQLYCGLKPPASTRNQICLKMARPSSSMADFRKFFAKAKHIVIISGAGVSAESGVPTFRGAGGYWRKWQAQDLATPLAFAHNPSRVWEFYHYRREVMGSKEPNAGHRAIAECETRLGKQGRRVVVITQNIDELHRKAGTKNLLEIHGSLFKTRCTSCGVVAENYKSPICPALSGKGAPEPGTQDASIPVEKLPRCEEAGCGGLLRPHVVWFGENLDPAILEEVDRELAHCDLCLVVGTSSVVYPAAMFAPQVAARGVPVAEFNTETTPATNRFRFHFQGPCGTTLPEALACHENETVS
FN deposition inh: inhibitors of fibronectin matrix deposition, primary screen, AH1F cells, Alexa488-fibronectin fluorescence, plate reader; AID 743247, 2014; inhibition, % at 12.6 µM; actives 0.086% (n = 350,000); AH1F fibroblasts, overnight;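 active = mean inhibition across replicates of 30% or more, regardless of how many single replicates reach that level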
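Material – AH1F fibroblast monolayer, labelled fibronectin deposition · Reagent – labelled fibronectin 24 nM · Timing – 1 h adhesion, overnight exposure · Measured by – fluorescence at 485 nm excitation, 525 nm emission · Read-out – inhibition of fibronectin deposition signal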
rRNA inh HTS: reduced GFP signal of wild-type E. coli, primary screen, bacterial rRNA inhibitor project, GFP/RFP fluorescence, OD600, single point. actives 1.6% (n = 350,000). GFP signal change (wild-type ribosome), % (test concentration not listed). E. coli WT GFP vs humanized-ribosome RFP mutants, 24 h; hits give low values; DMSO median 0, no signal -100;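 active = significant combined selectivity score with lowered wild-type GFP, culture density cut under 30%, mutant RFP and density less affected; inactive = any of these conditions unmet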
Statin myotox sup: suppressors of statin myotoxicity in C2C12 myotubes, primary screen, cell-based, single point, plate reader. C2C12 myotubes + simvastatin, ATP luminescence, 48 h; scaled: DMSO 0, geranylgeraniol control 100. rescue of ATP level, % at 7.49 µM. actives 0.78% (n = 330,000);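 active = mean ATP rescue above about 67%, or every replicate alone reaching that limit, limit read from the data, passing the limit was not always enough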;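 also: myotubes were challenged with 10 µM simvastatin during compound exposure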
E-selectin induc: E-selectin induction in HUVECs, primary screen, imaging, HUVEC, immunofluorescence imaging, single point; normalized: neutral wells 0, TNF-alpha wells 100; actives 0.37% (n = 260,000); P16581; activation, % at 7.58 µM;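 active = mean E-selectin-positive cell signal at least 10% of the positive control, reached in at least 60% of replicates, without over 20% cell loss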
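Assay system: HUVEC primary endothelial cells. Input: 3,000 HUVEC seeded per well. Doses: one compound dose added by pin transfer. Read-out basis: % PE-positive cells. Benchmarks: TNF-alpha high, DMSO low. Detection: immunofluorescence imaging. Buffer or medium: EGM-2, gelatin.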
FGF22 binding: binders of human FGF22 protein, primary screen, FGF22 synaptogenesis inhibitor project, biophysical, thermal shift, single point | activity (Tm shift, normalised), % at 9.99 µM | Fibroblast growth factor 22 (Homo sapiens), Q9HCT0 | actives 1.5% (n = 340,000) | recombinant FGF22 thermal shift, SYPRO orange fluorescence; percent of sucrose octasulfate shift, DMSO zero;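 active = mean Tm shift, scaled 0 neutral to 100 positive control, at about 1.3% or above, every replicate too, limit read from the data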
Target sequence (Q9HCT0 whole entry, looked up): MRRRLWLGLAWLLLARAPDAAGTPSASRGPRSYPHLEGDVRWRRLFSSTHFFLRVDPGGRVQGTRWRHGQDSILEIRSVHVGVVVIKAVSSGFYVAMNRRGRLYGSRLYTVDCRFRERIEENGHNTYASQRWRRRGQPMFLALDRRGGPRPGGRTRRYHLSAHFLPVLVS
Each line names hits and unclear results; the compound was inactive in the other large screens; ! = a repeat was not active.

Cc1ccccc1OCC(=O)Nc1ccc2[nH]ncc2c1	rRNA inh HTS -21 (no result: SIRT5 block, E-selectin induc)
CO[C@@H]1CN(C)C(=O)c2cccc(C#N)c2OC[C@H]2O[C@H](CC[C@H]2OC)CCN(C)C(=O)[C@H]1C	none
O=[N+]([O-])/C=C\c1ccc(N2CCOCC2)cc1	rRNA inh HTS -19 (no result: Statin myotox sup, E-selectin induc)
COc1ccc(C#Cc2ccc3c(c2)O[C@@H](CN(C)C(C)=O)[C@@H](C)CN([C@H](C)CO)S3(=O)=O)cc1	none
Oc1ccc(NCc2ccccc2OCc2ccccc2)cc1	none (no result: Statin myotox sup)
COc1ccc(-c2noc(CN3CCN(c4ccccc4)CC3)n2)cc1	none
COc1ccc(S(=O)(=O)Nc2cccc3c2O[C@H](CN(C)S(=O)(=O)c2ccc(Cl)cc2)[C@H](C)CN([C@@H](C)CO)C3=O)cc1	Statin myotox sup 91.0 (no result: FN deposition inh)
CCNC(=O)/C(=C/c1ccc2c(c1)OCO2)NC(=O)c1ccc(Br)cc1	Statin myotox sup 79 (no result: SIRT5 block, rRNA inh HTS, E-selectin induc, FGF22 binding)
C[C@H](CO)N1C[C@H](C)[C@H](CN(C)C(=O)CC2CC2)Oc2ncc(C#Cc3cccnc3)cc2C1=O	none
CSC1=NCCN1C(=O)Cc1ccc(-c2ccccc2)cc1	rRNA inh HTS -19 (no result: FN deposition inh, Statin myotox sup, E-selectin induc)
COc1ccc(C(=O)c2sc(Nc3ccccc3)nc2N)cc1	Statin myotox sup 78.1
COC(=O)c1sccc1NC(=O)c1cnc2cc(C)nn2c1C	FGF22 binding 43 (no result: FN deposition inh, Statin myotox sup, E-selectin induc)
COC(=O)/C(C#N)=C/c1ccc(-c2ccc(S(N)(=O)=O)cc2)o1	rRNA inh HTS -27
CNC(=O)C[C@@H]1CC[C@@H]2[C@H](COc3ccc(NC(=O)Nc4cccc(C)c4)cc3C(=O)N2C)O1	none
CCCCN(CC)CCNC(=O)c1cc2c(=O)n(CC)c3ccccc3c2s1	E-selectin induc inconclusive
CCCC(=O)Nc1ccc2c(c1)C(=O)N(C)[C@H]1CC[C@H](CC(=O)Nc3ccccc3)O[C@@H]1CO2	none
C[C@@H]1CN([C@H](C)CO)C(=O)c2cc(NC(=O)CCCN(C)C)ccc2O[C@@H](C)CCCCO[C@@H]1CN(C)C(=O)Nc1ccccc1	none (no result: Statin myotox sup, FGF22 binding)
COc1ccc(NC(=O)N(C)C[C@H]2Oc3ccc(NC(=O)c4ccncc4)cc3CC(=O)N([C@@H](C)CO)C[C@H]2C)cc1	none (no result: FN deposition inh)
COc1cc(S(=O)(=O)N(Cc2cccnc2)Cc2ccco2)ccc1-n1cnnn1	none (no result: FN deposition inh, E-selectin induc)
CCNC(=O)Nc1ccc2c(c1)C(=O)N(C)[C@@H]1CC[C@@H](CC(=O)Nc3ccccc3)O[C@@H]1CO2	none
O=C(C1=C[C@@H](c2ccc3c(c2)OCO3)C[C@@H](OCc2ccc(CO)cc2)O1)N1CCN(Cc2ccccc2)CC1	none (no result: FN deposition inh, rRNA inh HTS, Statin myotox sup, E-selectin induc)
COc1ccc(-c2nc(NC(=O)Cn3c(=O)oc4ccccc43)sc2C)cc1	E-selectin induc 39 (no result: Statin myotox sup)
CCn1ccnc1CN(C)Cc1cn(C)nc1-c1ccccc1F	none (no result: Statin myotox sup)
CC(=O)NC1=NN(C(C)=O)C2(CCCC2)S1	none (no result: SIRT5 block, Statin myotox sup)
O=c1[nH]c2ccc(Cl)cc2c(O)c1Cc1ccccc1	FGF22 binding 44 (no result: Statin myotox sup)
CCCNC(=O)C[C@@H]1CC[C@H]2[C@@H](COC[C@@H](O)CN2CC2CCCCC2)O1	none
COc1cc(SC)ccc1C(=O)N1CCN(c2ccccc2F)CC1	rRNA inh HTS -23.8 (no result: Statin myotox sup)
CCCCCOc1ccc(Br)cc1CSC(=N)N	FGF22 binding 43.7 (no result: Statin myotox sup, E-selectin induc)
COc1cccc2cc(C(=O)Nc3ccc(F)cc3)c(=Nc3ccc(C(=O)O)cc3)oc12	FGF22 binding 43
